Results taken from ChEMBL document CHEMBL3244139, “Antiarrhythmic activity of p-hydroxy-N-(2-diethylaminoethyl) benzamide (the p-hydroxy isostere of procainamide) in dogs and mice” (J Med Chem, 1977).
Activity calls are given as the source filed them. No cut-off for these calls is given here.

What was measured:
[1] = tested on: Canis familiaris; experiment: Antiarrhythmic activity in aconitine-induced mongrel dog arrhythmic model assessed as mean arterial blood pressure measured at end of infusion at 59 +/- 25 mg/kg, iv (reference value: 70 +/- 8 mmHg); format: functional, Canis lupus familiaris, Artery
[2] = tested on: Canis familiaris; experiment: Antiarrhythmic activity in aconitine-induced mongrel dog arrhythmic model assessed as atrial rate at 59 +/- 25 mg/kg, iv after 16 +/- 10 mins from end of infusion; format: functional, Canis lupus familiaris, Heart
[3] = tested on: Canis familiaris; experiment: Antiarrhythmic activity in aconitine-induced mongrel dog arrhythmic model assessed as decrease in ventricular rate at 59 +/- 25 mg/kg, iv after 16 +/- 10 mins from end of infusion (reference value: 205 +/- 65 BPM); format: functional, Canis lupus familiaris, Heart
[4] = Antiarrhythmic activity in mongrel dog Purkinje fiber assessed as rate of phase 0 depolarization (dV/dt) at 5 ug/ml by Single Cell Potentials/electrophysiological technique (reference value: 439 +/- 47 V/s); format: functional, Canis lupus familiaris
[5] = Antiarrhythmic activity in mongrel dog Purkinje fiber assessed as rate of phase 0 depolarization (dV/dt) at 20 ug/ml by Single Cell Potentials/electrophysiological technique (reference value: 478 +/- 67 V/s); format: functional, Canis lupus familiaris
[6] = Antiarrhythmic activity in mongrel dog Purkinje fiber assessed as 50% repolarization time at 5 ug/ml by Single Cell Potentials/electrophysiological technique (reference value: 200 +/- 6 ms); format: functional, Canis lupus familiaris
[7] = Antiarrhythmic activity in mongrel dog Purkinje fiber assessed as 50% repolarization time at 20 ug/ml by Single Cell Potentials/electrophysiological technique (reference value: 236 +/- 9 ms); format: functional, Canis lupus familiaris
[8] = Antiarrhythmic activity in mongrel dog Purkinje fiber assessed as 90% repolarization time at 5 ug/ml by Single Cell Potentials/electrophysiological technique (reference value: 282 +/- 8 ms); format: functional, Canis lupus familiaris
[9] = Antiarrhythmic activity in mongrel dog Purkinje fiber assessed as 90% repolarization time at 20 ug/ml by Single Cell Potentials/electrophysiological technique (reference value: 302 +/- 12 ms); format: functional, Canis lupus familiaris
[10] = Antiarrhythmic activity in mongrel dog Purkinje fiber assessed as spontaneous intrinsic rate at 5 ug/ml by Single Cell Potentials/electrophysiological technique (reference value: 19 +/- 4 BPM); format: functional, Canis lupus familiaris
[11] = Antiarrhythmic activity in mongrel dog Purkinje fiber assessed as spontaneous intrinsic rate at 20 ug/ml by Single Cell Potentials/electrophysiological technique (reference value: 22 +/- 5 BPM); format: functional, Canis lupus familiaris
[12] = tested on: Mus musculus; experiment: Antiarrhythmic activity in ip dosed ICR mouse assessed as protection against chloroform-induced ventricular fibrillation; format: functional; details: Heart
Procedure, shortened: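 Male ICR mice, 28-35 days, mean 25 g, given drug ip, then after 10 min exposed to chloroform in a jar until breathing stopped. Protection meant no intermittent or continuous ventricular fibrillation at any point. Eight mice per dosage interval.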

[13] = Toxicity in ip dosed ICR mouse assessed as acute mortality; format: organism-based; details: in vivo
Procedure, shortened: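 Male ICR mice, 28-35 days old (av wt 26 g), in groups of ten per dose level, given drug ip. Deaths recorded at 10, 15, 30, 60, 120 and 210 min after injection to set acute mortality.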

[14] = Therapeutic index, ratio of LD50 for ICR mouse assessed as acute mortality to ED50 for protection against chloroform-induced ventricular fibrillation in ICR mouse; format: organism-based, Cardiac ventricle; details: in vivo, read-out: Ratio LD50/ED50
Procedure, shortened: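 Male ICR mice, 28-35 days old, dosed ip. For ED50, 8 mice per dose went into a chloroform jar 10 min after dosing and were kept there until breathing stopped; mice with no intermittent or continuous ventricular fibrillation counted as protected. ED50 was derived by Litchfield-Wilcoxon. LD50 came from acute mortality in 10 mice per dose. Index reported as LD50/ED50.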

[15] = Antiarrhythmic activity in mongrel dog Purkinje fiber assessed as maximum diastolic potential at 5 ug/ml (reference value: -93 +/- 2 mV) by Single Cell Potentials/electrophysiological technique; format: functional, Canis lupus familiaris
[16] = Antiarrhythmic activity in mongrel dog Purkinje fiber assessed as maximum diastolic potential at 20 ug/ml (reference value: -93 +/- 2 mV) by Single Cell Potentials/electrophysiological technique; format: functional, Canis lupus familiaris
[17] = Antiarrhythmic activity in mongrel dog Purkinje fiber assessed as action potential at 5 ug/ml (reference value: 127 +/- 2 mV) by Single Cell Potentials/electrophysiological technique; format: functional, Canis lupus familiaris
[18] = Antiarrhythmic activity in mongrel dog Purkinje fiber assessed as action potential at 20 ug/ml (reference value: 128 +/- 3 mV) by Single Cell Potentials/electrophysiological technique; format: functional, Canis lupus familiaris
[19] = tested on: Plasma; experiment: Drug metabolism in mongrel dog assessed as p-hydroxy-N-(2-diethylaminoethyl)benzamide level in plasma; format: ADME, cell-free, Canis lupus familiaris
Procedure, shortened: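 Dog plasma sampled when infusion ended. Extracted with NaCl and internal standard and run on TLC (benzene/28% ammonia/acetone/dioxane 5:8:80:5). Quantified by reflectance densitometry, 260-nm illumination, as fluorescence quenching. Peak areas read against standard curves, linear over 0.1-0.8 µg per plate.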

[20] = tested on: Plasma; experiment: Plasma concentration in mongrel dog at 59 +/- 25 mg/kg, iv; format: ADME, organism-based, Canis lupus familiaris; set-up: route intravenous; details: in vivo
Procedure, shortened: (§1)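 Plasma withdrawn from each aconitine-treated dog when iv infusion was discontinued; drug measured by TLC densitometry.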

[21] = tested on: Canis familiaris; experiment: Antiarrhythmic activity in aconitine-induced mongrel dog arrhythmic model assessed as atrial rate measured at end of infusion at 59 +/- 25 mg/kg, iv; format: functional, Canis lupus familiaris, Heart
[22] = tested on: Canis familiaris; experiment: Antiarrhythmic activity in aconitine-induced mongrel dog arrhythmic model assessed as decrease in ventricular rate measured at end of infusion at 59 +/- 25 mg/kg, iv (reference value: 205 +/- 65 BPM); format: functional, Canis lupus familiaris, Heart
[23] = tested on: Canis familiaris; experiment: Antiarrhythmic activity in aconitine-induced mongrel dog arrhythmic model assessed as decrease in ventricular rate rate measured at end of infusion at 50 +/- 24 mg/kg, iv (reference value: 205 +/- 65 BPM); format: functional, Canis lupus familiaris, Heart
[24] = tested on: Canis familiaris; experiment: Antiarrhythmic activity in aconitine-induced mongrel dog arrhythmic model assessed as mean arterial blood pressure measured at end of infusion at 50 +/- 24 mg/kg, iv (reference value: 70 +/- 8 mmHg); format: functional, Canis lupus familiaris, Artery
[25] = tested on: Canis familiaris; experiment: Antiarrhythmic activity in aconitine-induced mongrel dog arrhythmic model assessed as atrial rate at 50 +/- 24 mg/kg, iv after 20 +/- 3 mins from end of infusion; format: functional, Canis lupus familiaris, Heart
[26] = tested on: Canis familiaris; experiment: Antiarrhythmic activity in aconitine-induced mongrel dog arrhythmic model assessed as decrease in ventricular rate rate at 50 +/- 24 mg/kg, iv after 20 +/- 3 mins from end of infusion (reference value: 205 +/- 65 BPM); format: functional, Canis lupus familiaris, Heart
[27] = tested on: Plasma; experiment: Drug metabolism in mongrel dog assessed as ester of p-acetoxy-N-(2-diethylaminoethyl)benzamide level in plasma; format: ADME, cell-free, Canis lupus familiaris
Procedure, shortened: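 Dog plasma taken at end of infusion was extracted as for the phenol but without internal standard. Spotted on silica gel F254 TLC, developed with acetone-methanol (1:1), and quantified by densitometry.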

[28] = Stability in human plasma assessed as hydrolysis at 20 ug/ml after 5 mins at room temperature; format: ADME, cell-free; details: read-out: Drug degradation
Procedure, shortened: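 Ester at 20 µg/ml held in fresh human plasma for 5 min at room temperature. Comparison conditions: plasma plus 10^-5 M physostigmine, and saline. Standards extracted and measured by TLC densitometry.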

[29] = tested on: Plasma; experiment: Plasma concentration in mongrel dog at 50 +/- 24 mg/kg, iv; format: ADME, organism-based, Canis lupus familiaris; set-up: route intravenous; details: in vivo; procedure, shortened: as §1
[30] = tested on: Canis familiaris; experiment: Antiarrhythmic activity in aconitine-induced mongrel dog arrhythmic model assessed as atrial rate measured at end of infusion at 50 +/- 24 mg/kg, iv; format: functional, Canis lupus familiaris, Heart
[31] = tested on: Canis familiaris; experiment: Antiarrhythmic activity in aconitine-induced mongrel dog arrhythmic model assessed as mean arterial blood pressure measured at end of infusion at 48 +/- 38 mg/kg, iv (reference value: 70 +/- 8 mmHg); format: functional, Canis lupus familiaris, Artery
[32] = tested on: Canis familiaris; experiment: Antiarrhythmic activity in aconitine-induced mongrel dog arrhythmic model assessed as atrial rate at 48 +/- 38 mg/kg, iv after 17 +/- 16 mins from end of infusion; format: functional, Canis lupus familiaris, Heart
[33] = tested on: Canis familiaris; experiment: Antiarrhythmic activity in aconitine-induced mongrel dog arrhythmic model assessed as decrease in ventricular rate rate at 48 +/- 38 mg/kg, iv after 17 +/- 16 mins from end of infusion (reference value: 205 +/- 65 BPM); format: functional, Canis lupus familiaris, Heart
[34] = Antiarrhythmic activity in mongrel dog Purkinje fiber assessed as rate of phase 0 depolarization (dV/dt) at 10 ug/ml by Single Cell Potentials/electrophysiological technique (reference value: 491 +/- 40 V/s); format: functional, Canis lupus familiaris
[35] = Antiarrhythmic activity in mongrel dog Purkinje fiber assessed as rate of phase 0 depolarization (dV/dt) at 20 ug/ml by Single Cell Potentials/electrophysiological technique (reference value: 474 +/- 57 V/s); format: functional, Canis lupus familiaris
[36] = Antiarrhythmic activity in mongrel dog Purkinje fiber assessed as 50% repolarization time at 10 ug/ml by Single Cell Potentials/electrophysiological technique (reference value: 244 +/- 15 ms); format: functional, Canis lupus familiaris
[37] = Antiarrhythmic activity in mongrel dog Purkinje fiber assessed as 50% repolarization time at 20 ug/ml by Single Cell Potentials/electrophysiological technique (reference value: 223 +/- 11 ms); format: functional, Canis lupus familiaris
[38] = Antiarrhythmic activity in mongrel dog Purkinje fiber assessed as 90% repolarization time at 10 ug/ml by Single Cell Potentials/electrophysiological technique (reference value: 274 +/- 30 ms); format: functional, Canis lupus familiaris
[39] = Antiarrhythmic activity in mongrel dog Purkinje fiber assessed as 90% repolarization time at 20 ug/ml by Single Cell Potentials/electrophysiological technique (reference value: 284 +/- 12 ms); format: functional, Canis lupus familiaris
[40] = Antiarrhythmic activity in mongrel dog Purkinje fiber assessed as spontaneous intrinsic rate at 10 ug/ml by Single Cell Potentials/electrophysiological technique (reference value: 33 +/- 5 BPM); format: functional, Canis lupus familiaris
[41] = Antiarrhythmic activity in mongrel dog Purkinje fiber assessed as spontaneous intrinsic rate at 20 ug/ml by Single Cell Potentials/electrophysiological technique (reference value: 35 +/- 7 BPM); format: functional, Canis lupus familiaris
[42] = tested on: Plasma; experiment: Plasma concentration in mongrel dog at 48 +/- 38 mg/kg, iv; format: ADME, organism-based, Canis lupus familiaris; set-up: route intravenous; details: in vivo; procedure, shortened: as §1
[43] = tested on: Canis familiaris; experiment: Antiarrhythmic activity in aconitine-induced mongrel dog arrhythmic model assessed as atrial rate measured at end of infusion at 48 +/- 38 mg/kg, iv; format: functional, Canis lupus familiaris, Heart
[44] = tested on: Canis familiaris; experiment: Antiarrhythmic activity in aconitine-induced mongrel dog arrhythmic model assessed as decrease in ventricular rate rate measured at end of infusion at 48 +/- 38 mg/kg, iv (reference value: 205 +/- 65 BPM); format: functional, Canis lupus familiaris, Heart
[45] = tested on: Mus musculus; experiment: Antiarrhythmic activity in ICR mouse assessed as protection against chloroform-induced ventricular fibrillation at 233 to 240 mg/kg, ip; format: functional
Procedure, shortened: (§2)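 ICR male mice, 28-35 days old, average weight 25 g, dosed ip. After 10 min they were placed in a chloroform jar and anesthetized. A mouse counted as protected if no intermittent or continuous ventricular fibrillation appeared before breathing ceased. Definite fibrillation counted as unprotected even if it later changed rhythm. Eight mice per dose.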

[46] = tested on: Mus musculus; experiment: Antiarrhythmic activity in ICR mouse assessed as protection against chloroform-induced ventricular fibrillation at 100 mg/kg, ip; format: functional, organism-based; set-up: dose 100 mg/kg; details: Heart; procedure, shortened: as §2

CCN(CC)CCNC(=O)c1ccc(O)cc1.Cl
Activity [1]: 64 mmHg | Activity [2]: 278 bpm | Activity [3]: 160 bpm | Activity [4]: 396 V/s | Activity [5]: 423 V/s | Time [6]: 250 ms | Time [7]: 280 ms | Time [8]: 344 ms | Time [9]: 381 ms | Activity [10]: 20 bpm | Activity [11]: 16 bpm | ED50 [12]: 157 mg/kg | LD50 [13]: 335 mg/kg | selectivity ratio [14]: 2.1 | Activity [15]: -95 mV | Activity [16]: -94 mV | Activity [17]: 127 mV | Activity [18]: 126 mV | Drug metabolism [19]: 97 µg/mL | Cp [20]: 137 µg/mL | Activity [21]: 210 bpm | Activity [22]: 197 bpm

CCN(CC)CCNC(=O)c1ccc(OC(C)=O)cc1.Cl
Activity [23]: 173 bpm | Activity [24]: 70 mmHg | Activity [25]: 373 bpm | Activity [26]: 183 bpm | Drug metabolism [27]: < 0.5 µg/mL | metabolised at 5 min, 20 ug/ml [28]: 60% | Cp [29]: < 0.5 µg/mL | Activity [30]: 173 bpm

CCN(CC)CCNC(=O)c1ccc(N)cc1.Cl [PROCAINAMIDE HYDROCHLORIDE]
Activity [31]: 68 mmHg | Activity [32]: 283 bpm | Activity [33]: 215 bpm | Activity [34]: 421 V/s | Activity [35]: 411 V/s | Time [36]: 265 ms | Time [37]: 239 ms | Time [38]: 334 ms | Time [39]: 316 ms | Activity [40]: 24 bpm | Activity [41]: 23 bpm | ED50 [12]: 137 mg/kg | LD50 [13]: 255 mg/kg | selectivity ratio [14]: 1.8 | Cp [42]: 118 µg/mL | Activity [43]: 225 bpm | Activity [44]: 203 bpm

CCN(CC)CCNC(=O)c1ccc(NC(C)=O)cc1.Cl [ACECAINIDE HYDROCHLORIDE]
ED50 [12]: 110 mg/kg

CCN(CC)CCNC(=O)c1ccccc1
Activity ([45]; Heart): inactive | Activity [46]: inactive

CCN(CC)CCNC(=O)c1ccc([N+](=O)[O-])cc1.Cl
Activity ([45]; dose mg/kg 233-240, route intraperitoneal): 38%
